Source: ChEMBL document CHEMBL1781999, “Lead optimization of aryl and aralkyl amine-based triazolopyrimidine inhibitors of Plasmodium falciparum dihydroorotate dehydrogenase with antimalarial activity in mice” (J Med Chem, 2011)
Calls of active or inactive are those of the source. The calls are words filed in the database; no cut-off is given here.

Legend:
Rattus norvegicus [1] = experiment: AUC (0 to infinity) in Sprague-Dawley rat at 20.1 mg/kg, po by LC-MS analysis; assay type: ADME, organism-based, Plasma; set-up: time infinity, dose 20.1 mg/kg, route oral; conditions: in vivo
Procedure, shortened: (§1)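 Overnight-fasted male Sprague Dawley rats (n=2 per compound) gavaged with an aqueous suspension (DMSO, cellulose, benzyl alcohol, Tween 80 in water); food returned 4 h post-dose. Arterial blood via carotid cannula up to 24 h into heparinized tubes with stabilization cocktail. Plasma acetonitrile-precipitated, LC-MS against blank-plasma standards. AUC by non-compartmental analysis; Cmax read from profiles.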

Plasmodium berghei ANKA [2] = experiment: Antimalarial activity against Plasmodium berghei ANKA NK65 infected in Swiss Webster mouse assessed as complete reduction of parasitemia level at 50 mg/kg, po bid administered for 4 days measured 24 hrs after last dose by light microscopic analysis; assay type: functional, organism-based; set-up: dose 50 mg/kg
Rattus norvegicus [3] = experiment: Cmax in Sprague-Dawley rat at 20.1 mg/kg, po by LC-MS analysis; assay type: ADME, organism-based; set-up: dose 20.1 mg/kg, route oral; conditions: in vivo; procedure, shortened: as §1
Rattus norvegicus [4] = experiment: Volume of distribution at steady state in Sprague-Dawley rat at 1 mg/kg, iv by LC-MS analysis; assay type: ADME, organism-based; set-up: dose 1 mg/kg, route intravenous; conditions: in vivo
Procedure, shortened: (§2)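 Overnight-fasted male Sprague Dawley rats (n=2 per dose). IV dosing was a 10 min jugular infusion in a solution vehicle of DMSO and acid with Captisol or Tween/glucose, depending on compound; oral dosing was by gavage as a suspension.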

Rattus norvegicus [5] = experiment: Oral bioavailability in Sprague-Dawley rat at 20.1 mg/kg by LC-MS analysis; assay type: ADME, organism-based; conditions: in vivo
Procedure, shortened: (§3)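 Overnight-fasted male Sprague Dawley rats, dosed orally by gavage as an aqueous suspension, n=2. Arterial blood taken via carotid cannula up to 24 h; plasma measured by LC-MS. %F = mean dose-normalized oral AUC0-24h versus IV AUC0-24h at the higher IV dose (5 mg/kg or 3 mg/kg, depending on compound); treated as an estimate.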

[6] = Antimalarial activity against Plasmodium berghei ANKA NK65 infected in po dosed Swiss Webster mouse assessed as reduction of parasitemia level administered qd for 4 days measured 24 hrs after last dose by light microscopic analysis; assay type: functional
Rattus norvegicus [7] = experiment: Terminal elimination half life in Sprague-Dawley rat at 20.1 mg/kg, po by LC-MS analysis; assay type: ADME, organism-based; set-up: dose 20.1 mg/kg, route oral; conditions: in vivo; procedure, shortened: as §2
Rattus norvegicus [8] = experiment: Terminal elimination half life in Sprague-Dawley rat at 1 mg/kg, iv by LC-MS analysis; assay type: ADME, organism-based; set-up: dose 1 mg/kg, route intravenous; conditions: in vivo; procedure, shortened: as §2
Rattus norvegicus [9] = experiment: Terminal elimination half life in Sprague-Dawley rat at 5.1 mg/kg, iv by LC-MS analysis; assay type: ADME, organism-based; set-up: dose 5.1 mg/kg, route intravenous; conditions: in vivo; procedure, shortened: as §2
Rattus norvegicus [10] = experiment: Volume of distribution at steady state in Sprague-Dawley rat at 5.1 mg/kg, iv by LC-MS analysis; assay type: ADME, organism-based; set-up: dose 5.1 mg/kg, route intravenous; conditions: in vivo; procedure, shortened: as §2
Plasmodium berghei ANKA [11] = experiment: Antimalarial activity against Plasmodium berghei ANKA NK65 infected in Swiss Webster mouse assessed as complete reduction of parasitemia level at 100 mg/kg, po qd administered for 4 days measured 24 hrs after last dose by light microscopic analysis; assay type: functional, organism-based; set-up: dose 100 mg/kg
Procedure, shortened: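 Female Swiss Webster mice, 8-10 weeks old (20-22 g), infected intraperitoneally with 2 × 10^7 P. berghei NK65 ANKA-infected erythrocytes. Oral doses in CMC vehicle (200 μL), first given 3 h post-infection, then at 24, 48 and 72 h. Parasitemia followed daily from 24 h by light microscopy at 1000× oil immersion, counting ≥10 fields of >100 erythrocytes. Mice losing ≥20% body weight were euthanized.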

[12] = AUC (0 to infinity) in Sprague-Dawley rat at 18.6 mg/kg, po by LC-MS analysis; assay type: ADME, organism-based; set-up: time infinity, dose 18.6 mg/kg, route oral; conditions: plasma; procedure, shortened: as §1
Rattus norvegicus [13] = experiment: Volume of distribution at steady state in Sprague-Dawley rat at 0.9 mg/kg, iv by LC-MS analysis; assay type: ADME, organism-based; set-up: dose 0.9 mg/kg, route intravenous; conditions: in vivo; procedure, shortened: as §2
Rattus norvegicus [14] = experiment: Terminal elimination half life in Sprague-Dawley rat at 2.9 mg/kg, iv by LC-MS analysis; assay type: ADME, organism-based; set-up: dose 2.9 mg/kg, route intravenous; conditions: in vivo; procedure, shortened: as §2
[15] = Oral bioavailability in Sprague-Dawley rat at 18.6 mg/kg by LC-MS analysis; assay type: ADME, organism-based; conditions: in vivo; procedure, shortened: as §3
Rattus norvegicus [16] = experiment: Terminal elimination half life in Sprague-Dawley rat at 0.9 mg/kg, iv by LC-MS analysis; assay type: ADME, organism-based; set-up: dose 0.9 mg/kg, route intravenous; conditions: in vivo; procedure, shortened: as §2
[17] = Terminal elimination half life in Sprague-Dawley rat at 18.6 mg/kg, po by LC-MS analysis; assay type: ADME, organism-based; set-up: dose 18.6 mg/kg, route oral; conditions: in vivo, read-out: beta t1/2 (converted); procedure, shortened: as §2
Plasmodium berghei ANKA [18] = experiment: Antimalarial activity against Plasmodium berghei ANKA NK65 infected in Swiss Webster mouse assessed as complete cure of animal at 100 mg/kg, po bid measured on day 9 by light microscopic analysis; assay type: functional, organism-based; set-up: dose 100 mg/kg
Rattus norvegicus [19] = experiment: Volume of distribution at steady state in Sprague-Dawley rat at 2.9 mg/kg, iv by LC-MS analysis; assay type: ADME, organism-based; set-up: dose 2.9 mg/kg, route intravenous; conditions: in vivo; procedure, shortened: as §2
[20] = Cmax in Sprague-Dawley rat at 18.6 mg/kg, po by LC-MS analysis; assay type: ADME, organism-based; set-up: dose 18.6 mg/kg, route oral; conditions: in vivo; procedure, shortened: as §1

Row | Structure (SMILES) | AUC (Rattus norvegicus [1]) [µM·min] | Activity (Plasmodium berghei ANKA [2]) | Cmax (Rattus norvegicus [3]) [µM] | Vdss (Rattus norvegicus [4]) [L/kg] | F (Rattus norvegicus [5]) [%] | ED50 [6] [mg/kg] | beta t1/2 (Rattus norvegicus [7]) [h] | beta t1/2 (Rattus norvegicus [8]) [h] | beta t1/2 (Rattus norvegicus [9]) [h] | Vdss (Rattus norvegicus [10]) [L/kg] | Activity (Plasmodium berghei ANKA [11]) | AUC(0-inf) [12] [µM·h] | Vdss (Rattus norvegicus [13]) [L/kg] | beta t1/2 (Rattus norvegicus [14]) [h] | bioavailability [15] [%] | beta t1/2 (Rattus norvegicus [16]) [h] | half-life [17] [h] | Activity (Plasmodium berghei ANKA [18]) | Vdss (Rattus norvegicus [19]) [L/kg] | Cmax [20] [µM]
1 | Cc1cc(Nc2ccc(S(F)(F)(F)(F)F)cc2)n2ncnc2n1 | 101693 | inactive | 31 | 1.4 | > 100 | 17 | 33 | 11.4 | 14.5 | 1.5 | inactive |  |  |  |  |  |  |  |  | 
2 | Cc1cc(Nc2cc(F)c(C(F)(F)F)c(F)c2)n2ncnc2n1 |  |  |  |  |  |  |  |  |  |  |  | 1250 | 0.4 | 4.5 | > 100 | 1.6 | 17.6 | inactive | 0.5 | 34.3
